Measurements reported in ChEMBL document CHEMBL1255446, “Combinations of mutations in the connection domain of human immunodeficiency virus type 1 reverse transcriptase: assessing the impact on nucleoside and nonnucleoside reverse transcriptase inhibitor resistance” (2010).

Columns and labels:
Type in all cases: functional
[1] = system: Human immunodeficiency virus 1; assay: Antiviral activity against HIV1 with RT connection domain G190S mutant transfected in HEK293 cells assessed as inhibition of viral replication relative to HIV1 NL4-3
Procedure, shortened: (§1)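 Single-replication-cycle (PhenoSense) assay. Site-directed mutant RT pseudoviruses were made by cotransfecting 293 cells with RTV plasmid plus an amphotropic MLV Env plasmid, harvested at 48 h, and used to infect fresh 293 cells. Serial drug dilutions were added before infection. Luciferase was read ~72 h post-infection, % inhibition was computed, and EC50 was taken from the curves. Values are fold change versus NL4-3 reference run in the same experiment.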

[2] = system: Human immunodeficiency virus 1; assay: Antiviral activity against HIV1 with RT connection domain L100I/T369I mutant transfected in HEK293 cells assessed as inhibition of viral replication relative to HIV1 NL4-3; procedure, shortened: as §1
[3] = system: Human immunodeficiency virus 1; assay: Antiviral activity against HIV1 with RT connection domain T369V mutant transfected in HEK293 cells assessed as inhibition of viral replication relative to HIV1 NL4-3; procedure, shortened: as §1
[4] = system: Human immunodeficiency virus 1; assay: Antiviral activity against HIV1 with RT connection domain G190A/T369I/N348I mutant transfected in HEK293 cells assessed as inhibition of viral replication relative to HIV1 NL4-3; procedure, shortened: as §1
[5] = system: Human immunodeficiency virus 1; assay: Antiviral activity against HIV1 with RT connection domain K103N/T369I mutant transfected in HEK293 cells assessed as inhibition of viral replication relative to HIV1 NL4-3; procedure, shortened: as §1
[6] = system: Human immunodeficiency virus 1; assay: Antiviral activity against HIV1 with RT connection domain T369I/N348I mutant transfected in HEK293 cells assessed as inhibition of viral replication relative to HIV1 NL4-3; procedure, shortened: as §1
[7] = system: Human immunodeficiency virus 1; assay: Antiviral activity against HIV1 with RT connection domain Y181C/T369I/N348I mutant transfected in HEK293 cells assessed as inhibition of viral replication relative to HIV1 NL4-3; procedure, shortened: as §1
[8] = system: Human immunodeficiency virus 1; assay: Antiviral activity against HIV1 with RT connection domain T369I mutant transfected in HEK293 cells assessed as inhibition of viral replication relative to HIV1 NL4-3; procedure, shortened: as §1
[9] = system: Human immunodeficiency virus 1; assay: Antiviral activity against HIV1 with RT connection domain L100I/N348I mutant transfected in HEK293 cells assessed as inhibition of viral replication relative to HIV1 NL4-3; procedure, shortened: as §1
[10] = system: Human immunodeficiency virus 1; assay: Antiviral activity against HIV1 with RT connection domain K103N mutant transfected in HEK293 cells assessed as inhibition of viral replication relative to HIV1 NL4-3; procedure, shortened: as §1
[11] = system: Human immunodeficiency virus 1; assay: Antiviral activity against HIV1 with RT connection domain N348I mutant transfected in HEK293 cells assessed as inhibition of viral replication relative to HIV1 NL4-3; procedure, shortened: as §1
[12] = system: Human immunodeficiency virus 1; assay: Antiviral activity against HIV1 with RT connection domain Y181C mutant transfected in HEK293 cells assessed as inhibition of viral replication relative to HIV1 NL4-3; procedure, shortened: as §1
[13] = system: Human immunodeficiency virus 1; assay: Antiviral activity against HIV1 with RT connection domain K103N/N348I mutant transfected in HEK293 cells assessed as inhibition of viral replication relative to HIV1 NL4-3; procedure, shortened: as §1
[14] = system: Human immunodeficiency virus 1; assay: Antiviral activity against HIV1 with RT connection domain Y181C/T369I mutant transfected in HEK293 cells assessed as inhibition of viral replication relative to HIV1 NL4-3; procedure, shortened: as §1
[15] = system: Human immunodeficiency virus 1; assay: Antiviral activity against HIV1 with RT connection domain K103N/T369I/N348I mutant transfected in HEK293 cells assessed as inhibition of viral replication relative to HIV1 NL4-3; procedure, shortened: as §1
[16] = system: Human immunodeficiency virus 1; assay: Antiviral activity against HIV1 with RT connection domain Y181C/N348I mutant transfected in HEK293 cells assessed as inhibition of viral replication relative to HIV1 NL4-3; procedure, shortened: as §1
[17] = system: Human immunodeficiency virus 1; assay: Antiviral activity against HIV1 with RT connection domain G190A/T369I mutant transfected in HEK293 cells assessed as inhibition of viral replication relative to HIV1 NL4-3; procedure, shortened: as §1
[18] = system: Human immunodeficiency virus 1; assay: Antiviral activity against HIV1 with RT connection domain G190S/N348I mutant transfected in HEK293 cells assessed as inhibition of viral replication relative to HIV1 NL4-3; procedure, shortened: as §1
[19] = system: Human immunodeficiency virus 1; assay: Antiviral activity against HIV1 with RT connection domain L100I/T369I/N348I mutant transfected in HEK293 cells assessed as inhibition of viral replication relative to HIV1 NL4-3; procedure, shortened: as §1
[20] = system: Human immunodeficiency virus 1; assay: Antiviral activity against HIV1 with RT connection domain G190S/T369I mutant transfected in HEK293 cells assessed as inhibition of viral replication relative to HIV1 NL4-3; procedure, shortened: as §1
[21] = system: Human immunodeficiency virus 1; assay: Antiviral activity against HIV1 with RT connection domain G190S/T369I/N348I mutant transfected in HEK293 cells assessed as inhibition of viral replication relative to HIV1 NL4-3; procedure, shortened: as §1
[22] = system: Human immunodeficiency virus 1; assay: Antiviral activity against HIV1 with RT connection domain G190A mutant transfected in HEK293 cells assessed as inhibition of viral replication relative to HIV1 NL4-3; procedure, shortened: as §1
[23] = system: Human immunodeficiency virus 1; assay: Antiviral activity against HIV1 with RT connection domain G190A/N348Ib mutant transfected in HEK293 cells assessed as inhibition of viral replication relative to HIV1 NL4-3; procedure, shortened: as §1
[24] = system: Human immunodeficiency virus 1; assay: Antiviral activity against HIV1 with RT connection domain L100I mutant transfected in HEK293 cells assessed as inhibition of viral replication relative to HIV1 NL4-3; procedure, shortened: as §1

SMILES | fold change (FC) [1] | fold change (FC) [2] | fold change (FC) [3] | fold change (FC) [4] | fold change (FC) [5] | fold change (FC) [6] | fold change (FC) [7] | fold change (FC) [8] | fold change (FC) [9] | fold change (FC) [10] | fold change (FC) [11] | fold change (FC) [12] | fold change (FC) [13] | fold change (FC) [14] | fold change (FC) [15] | fold change (FC) [16] | fold change (FC) [17] | fold change (FC) [18] | fold change (FC) [19] | fold change (FC) [20] | other results
CC(C)Nc1cccnc1N1CCN(C(=O)c2cc3cc(NS(C)(=O)=O)ccc3[nH]2)CC1 [DELAVIRDINE] | 0.3 | 49.7 | 5.5 | 5.9 | >250 | 29.8 | >250 | 5.2 | 90.7 | 75.7 | 3.4 | 44.7 | >250 | >250 | >250 | >250 | 1.2 | 0.9 | >250 | 0.6 | fold change (FC) [21]: 6.9; fold change (FC) [22]: 0.3; fold change (FC) [23]: 1.1; fold change (FC) [24]: 34
O=C1Nc2ccc(Cl)cc2[C@@](C#CC2CC2)(C(F)(F)F)O1 [EFAVIRENZ] | 63 | 13.6 | 3.1 | >700 | 164.1 | 8.1 | 17 | 2.4 | 16 | 21.3 | 1.9 | 1.7 | 115 | 4 | >700 | 3.2 | 33.7 | >700 | 137.7 | >700 | fold change (FC) [21]: >700; fold change (FC) [22]: 5.2; fold change (FC) [23]: 26; fold change (FC) [24]: 9
Cc1ccnc2c1NC(=O)c1cccnc1N2C1CC1 [NEVIRAPINE] | 145 | 4.8 | 9.2 | >400 | >400 | 58.6 | >400 | 8.4 | 5.3 | 81 | 4.1 | 317 | >400 | >400 | >400 | >400 | >400 | >400 | 56.3 | >400 | fold change (FC) [21]: >400; fold change (FC) [22]: 127.7; fold change (FC) [23]: >400; fold change (FC) [24]: 2.1
Cc1cn([C@H]2C[C@H](N=[N+]=[N-])[C@@H](CO)O2)c(=O)[nH]c1=O [ZIDOVUDINE] | 0.8 | 0.2 | 2.1 | 4.2 | 2.3 | 5.4 | 2.2 | 2.7 | 0.3 | 1.1 | 2.4 | 0.3 | 2.6 | 0.9 | 7.9 | 0.7 | 1.7 | 1.7 | 0.5 | 0.7 | fold change (FC) [21]: 5.8; fold change (FC) [22]: 1.1; fold change (FC) [23]: 2; fold change (FC) [24]: 0.1
